Data reported in publication PMC7240828 (ACS Omega, 2020).
“Also recorded” adds a separate entry of the source.

Legend:
Caco-2 BBe1 monolayers = assay type: in vitro ADME, human; conditions: 50 μM apical, 0.5, 2 and 4 h, cell lysate and basolateral compartment
Procedure, shortened: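 Cells at passage 50–60 were grown on PET inserts (3 × 10^4 cells/well) in supplemented high-glucose DMEM at 37 °C, 5% CO2. Monolayers with TEER >400 Ω cm2 on day 9 were used. 50 μM test compound in HBSS pH 6.4 was applied apically, with HBSS/10 mM HEPES pH 7.4 basolaterally. Basolateral medium and sonicated, methanol/2% FA-extracted lysates were sampled at 0.5, 2 and 4 h.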

SGLT1 = target: T1, SGLT1 (Homo sapiens, UniProt P13866); test: Flavonoid uptake/transport in Caco-2 BBe1 cells with phloridzin; assay type: in vitro ADME; conditions: 50 μM flavonoid, 4 h; for fold change of glycoside transport by phloridzin-mediated inhibition: 1 μM phloridzin 30 min pretreatment, basolateral transport; for effect of phloridzin on cellular uptake and transport of the flavonoid / effect of phloridzin on cellular uptake of the flavonoid: 1 μM phloridzin; for effect of phloridzin on cellular uptake of the flavonoid: cell lysate
T1 sequence (P13866 1-664): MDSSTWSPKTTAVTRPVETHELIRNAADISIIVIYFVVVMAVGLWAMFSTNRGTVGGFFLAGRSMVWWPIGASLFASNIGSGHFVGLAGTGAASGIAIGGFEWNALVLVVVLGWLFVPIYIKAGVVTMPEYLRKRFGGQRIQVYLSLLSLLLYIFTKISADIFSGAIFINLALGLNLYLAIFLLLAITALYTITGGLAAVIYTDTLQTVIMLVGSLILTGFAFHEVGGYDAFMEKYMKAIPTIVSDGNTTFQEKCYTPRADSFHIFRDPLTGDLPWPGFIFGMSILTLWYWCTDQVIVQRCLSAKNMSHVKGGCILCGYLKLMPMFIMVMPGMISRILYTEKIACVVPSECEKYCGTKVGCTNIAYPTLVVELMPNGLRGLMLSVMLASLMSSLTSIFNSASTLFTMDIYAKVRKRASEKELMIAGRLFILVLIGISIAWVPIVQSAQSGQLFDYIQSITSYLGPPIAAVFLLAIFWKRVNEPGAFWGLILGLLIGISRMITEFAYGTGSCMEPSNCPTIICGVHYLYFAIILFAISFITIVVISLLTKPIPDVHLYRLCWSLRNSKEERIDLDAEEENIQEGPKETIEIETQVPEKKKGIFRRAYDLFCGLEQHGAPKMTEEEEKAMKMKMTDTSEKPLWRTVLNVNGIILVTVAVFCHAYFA
Procedure, shortened: (§1)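 Quantitation was by HPLC on a phenyl-hexyl column (DAD, 360 and 520 nm), using external standard curves from 0–50 μM. Values are expressed as percent of the amount added apically. Data are mean ± SEM of at least three independent experiments.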

GLUT2 = target: T2, GLUT2 (Homo sapiens, UniProt P11168); test: Flavonoid uptake/transport in Caco-2 BBe1 cells with phloretin; assay type: in vitro ADME; conditions: 1 μM phloretin, 50 μM flavonoid, 4 h, cell lysate
T2 sequence (P11168 1-524): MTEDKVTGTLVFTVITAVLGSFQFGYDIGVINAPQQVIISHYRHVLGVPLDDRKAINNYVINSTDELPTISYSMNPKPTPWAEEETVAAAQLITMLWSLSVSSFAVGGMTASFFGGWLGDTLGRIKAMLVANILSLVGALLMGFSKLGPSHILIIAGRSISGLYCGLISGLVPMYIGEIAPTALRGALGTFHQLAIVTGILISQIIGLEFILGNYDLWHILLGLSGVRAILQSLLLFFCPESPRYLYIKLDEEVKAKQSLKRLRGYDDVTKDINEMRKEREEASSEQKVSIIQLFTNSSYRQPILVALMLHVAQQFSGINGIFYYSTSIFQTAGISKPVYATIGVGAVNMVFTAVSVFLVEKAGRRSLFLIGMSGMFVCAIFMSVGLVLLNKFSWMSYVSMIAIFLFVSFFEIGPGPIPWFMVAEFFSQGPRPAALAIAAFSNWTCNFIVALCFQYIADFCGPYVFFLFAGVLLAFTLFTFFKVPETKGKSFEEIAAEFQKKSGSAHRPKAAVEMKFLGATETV
Procedure, shortened: as §1

Caco-2 BBe1 cells = test: Cellular glucose; assay type: cell-based, human; conditions: 50 μM, 2 h pretreatment, 2-NBDG fluorescence, vs positive control
Procedure, shortened: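 Cells seeded at 1 × 10^5 per well and grown overnight, then PBS-washed. Pretreated with 50 μM test compound in glucose-free DMEM for 2 h. Glucose-free DMEM containing 300 μg/mL 2-NBDG was then added for another 2 h. After a PBS wash, fluorescence was read at ex 485/em 535 nm and compared with the positive control group.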

Caco-2 cells = conditions: SGLT1-depended manner; cited from earlier work

Structure (SMILES) | fold change of glycoside transport by phloridzin-mediated inhibition (SGLT1) [fold] | effect of phloridzin on cellular uptake of the flavonoid (SGLT1) | effect of phloretin on cellular uptake of the flavonoid (GLUT2) | cellular uptake and transport kinetics (Caco-2 BBe1 monolayers) | effect of phloridzin on cellular uptake and transport of the flavonoid (SGLT1) | inhibition of glucose uptake (Caco-2 BBe1 cells) | inhibition of glucose uptake (Caco-2 cells)
Oc1cc(O)c2cc(O)c(-c3ccc(O)c(O)c3)[o+]c2c1 [cyanidin] | – | – | – | noticeable decrease; also recorded: readily permeated into the intestinal mucosa within 2 h | no effect on the uptake and transport | significantly blocked the glucose uptake | –
C[C@@H]1O[C@@H](OC[C@H]2O[C@@H](Oc3c(-c4ccc(O)c(O)c4)oc4cc(O)cc(O)c4c3=O)[C@H](O)[C@@H](O)[C@@H]2O)[C@H](O)[C@H](O)[C@H]1O [rutin, quercetin 3-rutinoside] | 5.77 | – | – | – | significantly reduced the amount of cellular and transported | – | inhibited glucose uptake
O=c1c(O)c(-c2ccc(O)c(O)c2)oc2cc(O)cc(O)c12 [quercetin] | – | – | – | both concentrations continued to increase; also recorded: readily permeated into the intestinal mucosa within 2 h | no effect on the uptake and transport | significantly blocked the glucose uptake | –
O=c1c(O[C@@H]2O[C@H](CO)[C@@H](O)[C@H](O)[C@H]2O)c(-c2ccc(O)c(O)c2)oc2cc(O)cc(O)c12 [Q-3-G, quercetin 3-β-D-glucoside] | 2.31 | – | – | – | significantly reduced the amount of cellular and transported | – | –

Continued, in another order:

fold change of glycoside transport by phloridzin-mediated inhibition (SGLT1) [fold] | effect of phloridzin on cellular uptake of the flavonoid (SGLT1) | effect of phloretin on cellular uptake of the flavonoid (GLUT2) | Structure (SMILES) | cellular uptake and transport kinetics (Caco-2 BBe1 monolayers) | effect of phloridzin on cellular uptake and transport of the flavonoid (SGLT1) | inhibition of glucose uptake (Caco-2 BBe1 cells) | inhibition of glucose uptake (Caco-2 cells)
3.29 | less significant | – | OC[C@H]1O[C@@H](Oc2cc3c(O)cc(O)cc3[o+]c2-c2ccc(O)c(O)c2)[C@H](O)[C@@H](O)[C@@H]1O [C-3-G, cyanidin 3-O-glucoside] | continued to increase as the incubation period extends from 30 min to 4 h | significantly reduced the amount of cellular and transported | – | –
6.45 | significantly inhibited by phloridzin | significantly inhibited cellular uptake | OC[C@H]1O[C@@H](Oc2cc3c(O[C@@H]4O[C@H](CO)[C@@H](O)[C@H](O)[C@H]4O)cc(O)cc3[o+]c2-c2ccc(O)c(O)c2)[C@H](O)[C@@H](O)[C@@H]1O [cyanin, cyanidin 3,5-diglucoside] | continued to increase as the incubation period extends from 30 min to 4 h | significantly reduced the amount of cellular and transported | – | –
